Experiments:
[1] = molecular target: T1, RNA-directed RNA polymerase (Hepacivirus hominis, UniProt O39930); test: Inhibition of HCV 1a NS5B RNA polymerase
[2] = molecular target: T1, RNA-directed RNA polymerase; test: Inhibition of HCV 1b NS5B RNA polymerase; design: species or system Hepatitis C virus subtype 1b
Hepatitis C virus [3] = test: Inhibition of HCV 1b replication in presence of 5% fetal calf serum; type: functional, organism-based, Hepatitis C virus subtype 1b
Method in brief: (§1)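 Genotype 1b HCV replicon cell culture assay. The medium held 5% fetal calf serum […] and 40% human serum […]. EC50 is the mean of at least two independent determinations, standard deviation ±10%.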

Hepatitis C virus [4] = test: Inhibition of HCV 1b replication in presence of 40% human serum; type: functional, organism-based, Hepatitis C virus subtype 1b; method in brief: as §1

T1 sequence (O39930 whole entry): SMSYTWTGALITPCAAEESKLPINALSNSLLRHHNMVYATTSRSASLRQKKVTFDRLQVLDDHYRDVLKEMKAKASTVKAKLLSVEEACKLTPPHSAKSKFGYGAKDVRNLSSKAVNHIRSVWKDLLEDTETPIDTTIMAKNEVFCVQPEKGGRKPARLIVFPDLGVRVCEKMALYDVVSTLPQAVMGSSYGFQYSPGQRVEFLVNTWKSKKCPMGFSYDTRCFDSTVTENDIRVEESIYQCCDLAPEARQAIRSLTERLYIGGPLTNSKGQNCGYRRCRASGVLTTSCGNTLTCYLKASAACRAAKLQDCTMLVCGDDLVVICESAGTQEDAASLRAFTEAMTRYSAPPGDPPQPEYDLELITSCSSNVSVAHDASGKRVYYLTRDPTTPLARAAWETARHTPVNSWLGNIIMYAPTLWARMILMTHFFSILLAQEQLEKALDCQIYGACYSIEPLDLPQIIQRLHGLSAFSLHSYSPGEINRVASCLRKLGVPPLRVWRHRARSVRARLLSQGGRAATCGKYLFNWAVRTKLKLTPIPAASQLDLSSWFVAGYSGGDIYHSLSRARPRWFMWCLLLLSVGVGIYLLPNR

Structure (SMILES) | IC50 [1] | also measured
CC(C)CCn1c(=O)c(C2=Nc3ccc(NS(=O)(=O)NC(=O)OCc4ccccc4)cc3S(=O)(=O)N2)c(O)c2cccnc21 | 58 nM | 
CC(C)CCn1c(=O)c(C2=Nc3ccc(NS(=O)(=O)NCCc4ccccc4)cc3S(=O)(=O)N2)c(O)c2cccnc21 | 18 nM | IC50 [2]: 37 nM; EC50 (Hepatitis C virus [3]): 1270 nM
CC(C)CCn1c(=O)c(C2=Nc3ccc(NS(=O)(=O)NC(=O)OCCN)cc3S(=O)(=O)N2)c(O)c2cccnc21 | 21 nM | 
CC(C)CCn1c(=O)c(C2=Nc3ccc(NS(=O)(=O)NC(=O)OCC(=O)O)cc3S(=O)(=O)N2)c(O)c2cccnc21 | 50 nM | 
CC(C)CCn1c(=O)c(C2=Nc3ccc(NS(=O)(=O)NCc4cccc([N+](=O)[O-])c4)cc3S(=O)(=O)N2)c(O)c2cccnc21 | 13 nM | 
CC(C)CCn1c(=O)c(C2=Nc3ccc(NS(=O)(=O)Nc4ccccc4)cc3S(=O)(=O)N2)c(O)c2cccnc21 | 41 nM | 
CC(C)CCn1c(=O)c(C2=NS(=O)(=O)c3cc(NS(=O)(=O)Nc4cccc(C(N)=O)c4)ccc3N2)c(O)c2cccnc21 | 43 nM | 
CC(C)CCn1c(=O)c(C2=Nc3ccc(NS(=O)(=O)NCCN)cc3S(=O)(=O)N2)c(O)c2cccnc21 | 10 nM | 
COC(=O)c1ccc(NS(=O)(=O)Nc2ccc3c(c2)S(=O)(=O)N=C(c2c(O)c4cccnc4n(CCC(C)C)c2=O)N3)cc1 | 48 nM | 
COc1cccc(CNS(=O)(=O)Nc2ccc3c(c2)S(=O)(=O)NC(c2c(O)c4cccnc4n(CCC(C)C)c2=O)=N3)c1 | 15 nM | 
NS(=O)(=O)Nc1ccc2c(c1)S(=O)(=O)NC(c1c(O)c3ccccc3n(NC3CCC3)c1=O)=N2 | 5.2 nM | IC50 [2]: 0.4 nM; EC50 (Hepatitis C virus [3]): 3 nM; EC50 (Hepatitis C virus [4]): 81 nM
COc1ccc(CNS(=O)(=O)Nc2ccc3c(c2)S(=O)(=O)N=C(c2c(O)c4cccnc4n(CCC(C)C)c2=O)N3)cc1 | 10 nM | 
CC(C)CCn1c(=O)c(C2=Nc3ccc(NS(=O)(=O)NC(=O)OCCC#N)cc3S(=O)(=O)N2)c(O)c2cccnc21 | 35 nM | IC50 [2]: 6.7 nM; EC50 (Hepatitis C virus [3]): 98 nM
CC(C)CCn1c(=O)c(C2=Nc3ccc(NS(=O)(=O)NC4CCCCC4)cc3S(=O)(=O)N2)c(O)c2cccnc21 | 67 nM | 
CC(C)CCn1c(=O)c(C2=Nc3ccc(NS(=O)(=O)NC(=O)OCCCl)cc3S(=O)(=O)N2)c(O)c2cccnc21 | 189 nM | 
CC(C)CCn1c(=O)c(C2=Nc3ccc(NS(=O)(=O)Nc4ccc(C(N)=O)cc4)cc3S(=O)(=O)N2)c(O)c2cccnc21 | 18 nM | 
C#CCOC(=O)NS(=O)(=O)Nc1ccc2c(c1)S(=O)(=O)N=C(c1c(O)c3cccnc3n(CCC(C)C)c1=O)N2 | 72 nM | 
COC(=O)NS(=O)(=O)Nc1ccc2c(c1)S(=O)(=O)N=C(c1c(O)c3cccnc3n(CCC(C)C)c1=O)N2 | 63 nM | 
CC(C)CCn1c(=O)c(C2=NS(=O)(=O)c3cc(NS(C)(=O)=O)ccc3N2)c(O)c2cccnc21 | 2.4 nM | IC50 [2]: 6 nM
COCCOC(=O)NS(=O)(=O)Nc1ccc2c(c1)S(=O)(=O)NC(c1c(O)c3cccnc3n(CCC(C)C)c1=O)=N2 | 87 nM | 

Structure (SMILES) | IC50 [1] | also measured
CC(C)CCn1c(=O)c(C2=NS(=O)(=O)c3cc(NS(=O)(=O)NCc4ccccc4)ccc3N2)c(O)c2cccnc21 | 5.5 nM | IC50 [2]: 44 nM; EC50 (Hepatitis C virus [3]): 398 nM
CC(C)CCn1c(=O)c(C2=Nc3ccc(NS(=O)(=O)NCCO)cc3S(=O)(=O)N2)c(O)c2cccnc21 | 107 nM | 
CC(C)CCn1c(=O)c(C2=NS(=O)(=O)c3cc(NS(=O)(=O)Nc4cccc(C(=O)NCC(N)=O)c4)ccc3N2)c(O)c2cccnc21 | 43 nM | 
CC(C)CCn1c(=O)c(C2=NS(=O)(=O)c3cc(NS(=O)(=O)Nc4ccc(C(=O)O)cc4)ccc3N2)c(O)c2cccnc21 | 20 nM | 
CCOC(=O)c1cccc(NS(=O)(=O)Nc2ccc3c(c2)S(=O)(=O)NC(c2c(O)c4cccnc4n(CCC(C)C)c2=O)=N3)c1 | 132 nM | 
CC(C)CCn1c(=O)c(C2=Nc3ccc(NS(=O)(=O)NC4CCCC4)cc3S(=O)(=O)N2)c(O)c2cccnc21 | 39 nM | 
CC(C)CCn1c(=O)c(C2=NS(=O)(=O)c3cc(NS(=O)(=O)N(C)C(=O)OCc4ccccc4)ccc3N2)c(O)c2cccnc21 | 121 nM | 
COc1ccccc1CNS(=O)(=O)Nc1ccc2c(c1)S(=O)(=O)NC(c1c(O)c3cccnc3n(CCC(C)C)c1=O)=N2 | 57 nM | 
CNS(=O)(=O)Nc1ccc2c(c1)S(=O)(=O)NC(c1c(O)c3ccccc3n(NC3CCC3)c1=O)=N2 | 8.7 nM | EC50 (Hepatitis C virus [3]): 11 nM; EC50 (Hepatitis C virus [4]): 420 nM
CC(C)CCn1c(=O)c(C2=Nc3ccc(NS(=O)(=O)NC4CCNCC4)cc3S(=O)(=O)N2)c(O)c2cccnc21 | 32 nM | 
CC(C)CCn1c(=O)c(C2=NS(=O)(=O)c3cc(NS(N)(=O)=O)ccc3N2)c(O)c2cccnc21 | 9 nM | IC50 [2]: 2.8 nM; EC50 (Hepatitis C virus [3]): 17 nM
C=CCOC(=O)NS(=O)(=O)Nc1ccc2c(c1)S(=O)(=O)N=C(c1c(O)c3cccnc3n(CCC(C)C)c1=O)N2 | 88 nM | 
CCOC(=O)COC(=O)NS(=O)(=O)Nc1ccc2c(c1)S(=O)(=O)NC(c1c(O)c3cccnc3n(CCC(C)C)c1=O)=N2 | 61 nM | 
CC(C)CCn1c(=O)c(C2=Nc3ccc(NS(=O)(=O)NN4CCCC4)cc3S(=O)(=O)N2)c(O)c2cccnc21 | 27 nM | 
CC(C)CCn1c(=O)c(C2=Nc3ccc(NS(=O)(=O)Nc4cccc(C(=O)O)c4)cc3S(=O)(=O)N2)c(O)c2cccnc21 | 115 nM | 
COC(=O)c1ccccc1NS(=O)(=O)Nc1ccc2c(c1)S(=O)(=O)NC(c1c(O)c3cccnc3n(CCC(C)C)c1=O)=N2 | 129 nM | 
CNS(=O)(=O)Nc1ccc2c(c1)S(=O)(=O)NC(c1c(O)c3cccnc3n(CCC(C)C)c1=O)=N2 | 14 nM | 
CNC(=O)c1ccc(NS(=O)(=O)Nc2ccc3c(c2)S(=O)(=O)N=C(c2c(O)c4cccnc4n(CCC(C)C)c2=O)N3)cc1 | 43 nM | 
CC(C)CCn1c(=O)c(C2=Nc3ccc(NS(=O)(=O)NC(=O)OCCOCc4ccccc4)cc3S(=O)(=O)N2)c(O)c2cccnc21 | 96 nM | 
CC(C)CCn1c(=O)c(C2=Nc3ccc(NS(=O)(=O)NCCC(N)=O)cc3S(=O)(=O)N2)c(O)c2cccnc21 | 20 nM | 

— ChEMBL document CHEMBL1138070, “Inhibitors of HCV NS5B polymerase: synthesis and structure-activity relationships of N-alkyl-4-hydroxyquinolon-3-yl-benzothiadiazine sulfamides” (Bioorg Med Chem Lett, 2006)
